Laboratory results from ChEMBL document CHEMBL4334455, “Synthesis of Usnic Acid Derivatives and Evaluation of Their Antiproliferative Activity against Cancer Cells” (J Nat Prod, 2019).
Calls of active or inactive are those of the source. The calls are words filed in the database; no cut-off is given here.

How the values were obtained:
MCF7 [1] = test: Induction of cell cycle arrest in human MCF7 cells assessed as accumulation of cells at G0/G1 phase at 8.7 uM after 24 hrs by Propidium iodide staining based flow cytometric analysis (reference value: 47.8 +/- 0.42%); format: functional
MCF7 [2] = test: Induction of vacuolization in human MCF7 cells assessed as increase in LAMP1 expression at 8.7 uM by Western blot analysis relative to control; format: functional
Procedure, shortened: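 Lysates were cleared, run on SDS-PAGE and blotted to PVDF, then probed for LAMP1. Blocking was 5% milk in PBS, primary antibody overnight at 4 °C, secondary 1 h at room temperature. Blots were stripped, reprobed for β-actin, and densitometry was corrected for loading.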

MCF7 [3] = test: Induction of vacuolization in human MCF7 cells at 8.7 uM after 24 hrs in presence of 10 uM Na+/H+ exchange inhibitor, amiloride by light microscopic analysis; format: functional, cell-based
MCF7 [4] = test: Induction of apoptosis in human MCF7 cells assessed as reduction in Bcl-2 expression at 2.9 uM after 24 hrs by immunoblot analysis relative to control; format: functional
Procedure, shortened: (§1)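 Proteins run on SDS-PAGE, transferred to PVDF, blocked in 5% milk/PBS, primary antibody overnight at 4 °C (cleaved PARP, Bax, Bcl-2), secondary 1 h at room temperature. Reprobed for β-actin; densitometry corrected for loading.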

HeLa [5] = test: Anticlonogenic activity against human HeLa cells assessed as reduction in colony formation at 2.9 to 11.6 uM incubated for 24 hrs followed by recovery period of 2 weeks by culturing cells in drug-free medium by crystal violet staining based assay; format: functional, cell-based
Procedure, shortened: (§2)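 Cells (1 × 10⁶) plated, after 24 h given fresh medium with derivative at 1, 2, 3 or 4 μg mL⁻¹ for 24 h; then trypsinized, counted, 8 × 10² replated into two plates in compound-free medium. After 2 weeks fixed with 6.0% glutaraldehyde, stained with 0.5% crystal violet; colonies of ≥50 cells counted. Mean ± SE of three experiments in duplicate.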

MCF7 [6] = test: Induction of vacuolization in human MCF7 cells assessed as increase in LAMP1 expression at 2.9 uM by Western blot analysis relative to control; format: functional
MCF7 [7] = test: Induction of cell cycle arrest in human MCF7 cells assessed as accumulation of cells at S phase at 8.7 uM after 24 hrs by Propidium iodide staining based flow cytometric analysis (reference value: 23.75 +/- 1.87%); format: functional
[8] = Cytotoxicity against human HDFa cells assessed as reduction in cell viability after 24 hrs by MTT assay; format: cell-based
Procedure, shortened: (§3)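 Cells seeded at 4 × 10³/well for 24 h runs and for PC-3, or 2 × 10³/well for MCF-7 and HeLa 48 h runs, and attached overnight. Medium replaced with compound-containing medium for 24 or 48 h. MTT (4 mg mL⁻¹) added for the final 3 h, formazan dissolved in DMSO, absorbance read at 570 nm (reference 660 nm). IC₅₀ calculated from at least three independent experiments in duplicate, mean ± SE.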

MCF7 [9] = test: Anticlonogenic activity against human MCF7 cells assessed as reduction in colony formation at 2.9 to 11.6 uM incubated for 24 hrs followed by recovery period of 2 weeks by culturing cells in drug-free medium by crystal violet staining based assay; format: functional, cell-based; procedure, shortened: as §2
HeLa [10] = test: Cell cycle arrest in human HeLa cells assessed as reduction in cell population at S phase at 2.9 to 8.7 uM after 24 hrs by propidium iodide staining based flow cytometric analysis; format: functional
MCF7 [11] = test: Induction of cell cycle arrest in human MCF7 cells assessed as accumulation of cells at S phase at 2.9 uM after 24 hrs by Propidium iodide staining based flow cytometric analysis (reference value: 23.75 +/- 1.87%); format: functional
PC-3 [12] = test: Antiproliferative activity against human PC3 cells assessed as reduction in cell viability after 24 hrs by MTT assay; format: functional, cell-based; details: PC-3, 24 h; procedure, shortened: as §3
PC-3 [13] = test: Anticlonogenic activity against human PC3 cells assessed as reduction in colony formation at 2.9 to 11.6 uM incubated for 24 hrs followed by recovery period of 2 weeks by culturing cells in drug-free medium by crystal violet staining based assay; format: functional, cell-based; procedure, shortened: as §2
MCF7 [14] = test: Induction of vacuolization in human MCF7 cells at 8.7 uM after 24 to 48 hrs in presence of early autophagy inhibitor, wortmannin by TEM analysis; format: functional, cell-based
MCF7 [15] = test: Induction of apoptosis in human MCF7 cells assessed as reduction in Bcl-2 expression at 8.7 uM after 24 hrs by immunoblot analysis relative to control; format: functional; procedure, shortened: as §1

| IC50 (PC-3 [12]) [µM] | SMILES | Activity (MCF7 [1]) [%] | fold change (FC) (MCF7 [2]) | Activity (MCF7 [3]) | fold change (FC) (MCF7 [4]) | inhibition (HeLa [5]) | fold change (FC) (MCF7 [6]) | Activity (MCF7 [7]) [%] | IC50 [8] [µM] | inhibition (MCF7 [9]) | Activity (HeLa [10]) | Activity (MCF7 [11]) [%] | inhibition (PC-3 [13]) | Activity (MCF7 [14]) | fold change (FC) (MCF7 [15]) |
| --- | --- | --- | --- | --- | --- | --- | --- | --- | --- | --- | --- | --- | --- | --- | --- |
| 3.2 | CC(=O)c1c(O)c(C)c(O)c2c1OC1=Cc3onc(C)c3C(=O)[C@]12C | 75.7 | 5.1 | Active | 0.5 | Active | 5.3 | 7.25 | 9.2 | Active | Active | 11.15 | Active | Active | 0.2 |
| 3.4 | CC(=O)c1c(O)c(C)c(O)c2c1OC1=Cc3onc(C)c3C(=O)C12C (racemic) | 75.45 | 1.8 | Active | 0.6 | Active | 1.3 | 8.35 | > 10 | Active | Active | 10.1 | Active | Active | 0.3 |
